By inhibition is commonly meant the percentage by which the read-out fell short of the control. The CC50 is the concentration that lowers cell viability or growth by half.

The source made the active and inactive calls. The rule behind the calls is not given here.

Data set [1] deals with Hypoxia-inducible factor 1-alpha (Homo sapiens) (UniProt Q16665). Briefly: Inhibition of HIF1alpha transcriptional activity in hypoxia-induced human HCCLM3 cells co-transfected with luciferase reporter plasmid containing five copies of HREs and pRL-SV40 plasmid encoding Renilla luciferase at 10 uM incubated with compound under normoxia for 1 hr followed by hypoxia induction and measured after 24 hrs by HRE-dependent dual luciferase reporter gene assay relative to control. In a few lines:
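LM3 cells co-transfected with firefly luciferase reporter carrying five HRE copies plus pRL-SV40 Renilla plasmid; after transfection treated and kept under hypoxia; firefly luminescence normalized to Renilla. Single-point inhibition rate at 10 μM; IC50 for selected compounds.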
Background: A reporter such as luciferase makes a cellular process visible.

Data set [2] is described as follows: Cytotoxicity against human HCCLM3 cells assessed as reduction in cell viability incubated for 48 hrs by MTT assay. The format is cell-based. On the technique in general: Tetrazolium dyes change colour on reduction, which living cells bring about.
The species entered for data set [3] is Danio rerio. The data set is described as follows: Antiangiogenic activity in […]/EGFP transgenic zebrafish embryo assessed as destruction of subintestinal vessel at 0.5 uM incubated for 24 hrs by confocal microscopic method. The format is functional, organism-based. In a few lines: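 Transgenic zebrafish with GFP-labeled vascular endothelium; embryos selected, […], exposed 24 h to 0.5 or 1 μM (DMSO vehicle, n = 10; apatinib 0.5 μM reference); SIVs imaged by confocal microscopy and counted per field; means ± SD, three independent experiments.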

In data set [4] the test system is HCCLM3. Briefly: Inhibition of HIF1alpha accumulation in hypoxia-induced human HCCLM3 cells at 10 uM incubated with compound under normoxia for 1 hr followed by hypoxia induction and measured after 24 hrs by Western blot analysis. The format is functional, cell-based. In a few lines:
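LM3 cells treated at 10 μM under hypoxia; HIF-1α protein by western blot, LW6 as reference.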

Sequence of Hypoxia-inducible factor 1-alpha (Homo sapiens) (Q16665 whole entry, looked up): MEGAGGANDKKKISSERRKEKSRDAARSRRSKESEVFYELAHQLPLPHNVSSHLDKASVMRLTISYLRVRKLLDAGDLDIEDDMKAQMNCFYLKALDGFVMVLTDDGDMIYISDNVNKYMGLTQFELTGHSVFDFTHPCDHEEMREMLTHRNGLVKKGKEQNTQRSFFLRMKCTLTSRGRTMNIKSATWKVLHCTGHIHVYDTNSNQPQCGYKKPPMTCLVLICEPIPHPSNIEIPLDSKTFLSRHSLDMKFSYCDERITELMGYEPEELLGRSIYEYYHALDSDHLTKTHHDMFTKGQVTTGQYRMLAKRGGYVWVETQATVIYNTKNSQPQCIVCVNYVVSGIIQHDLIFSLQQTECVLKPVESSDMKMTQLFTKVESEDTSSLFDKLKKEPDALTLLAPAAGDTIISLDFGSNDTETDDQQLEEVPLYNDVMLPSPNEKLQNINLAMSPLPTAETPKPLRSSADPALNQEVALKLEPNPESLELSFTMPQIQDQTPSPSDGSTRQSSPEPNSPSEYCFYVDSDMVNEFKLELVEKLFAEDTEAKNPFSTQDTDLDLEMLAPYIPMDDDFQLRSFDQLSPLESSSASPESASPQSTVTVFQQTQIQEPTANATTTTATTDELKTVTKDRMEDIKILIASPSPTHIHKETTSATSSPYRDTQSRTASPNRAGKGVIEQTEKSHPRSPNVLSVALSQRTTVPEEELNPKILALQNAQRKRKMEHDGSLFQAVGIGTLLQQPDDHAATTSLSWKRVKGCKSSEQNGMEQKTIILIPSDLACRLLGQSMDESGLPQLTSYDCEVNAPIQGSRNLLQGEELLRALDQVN

As to `O=C(NCCc1ccccc1F)c1ccc(-c2ccc(O)cc2)cn1`, the inhibition in data set [1] was found to be 33.2%. Same read-out and setting: as for `COc1cccc(-c2ccc(C(=O)NCCc3ccccc3F)nc2)c1`, the figure is 53.8%; as for `O=C(NCCc1ccccc1Cl)c1ccc(-c2ccccc2)nc1`, 45.1%. For the molecule `O=C(NCCc1ccccc1Cl)c1csc(-c2ccncc2)n1`, the inhibition in data set [1] was determined as 18.4%. The same measure, in the same setting: the same measure for `Cc1ccc(C(=O)NCCc2ccccc2Cl)o1`: 17.4%.

On to `O=C(NCCc1ccncc1)c1ccc(-c2ccccc2)cn1`, for which, in data set [2], the CC50 at 48 h is over 50 µM. In addition, the inhibition in data set [1] is 60.7%. For `O=C(NCCc1ccccc1Cl)c1csc(-c2ccccc2)n1`, the inhibition in data set [1] was 54.1%.

On to `O=C(NCCc1ccccc1Cl)c1nnc(-c2ccccc2)o1`, for which, in data set [1], the inhibition was 41.8%.

Regarding `O=C(NCCc1ccccc1F)c1ccc(-c2ccccc2O)cn1`, in data set [1], the inhibition was 43.6%.

Regarding `O=C(NCCc1ccncc1)c1csc(-c2cccnc2)n1`, in data set [1], the inhibition turned out to be 33.9%. Take `O=C(NCCc1cccc(Cl)c1)c1ccc(-c2ccccc2)cn1`: in data set [2], the CC50 at 48 h was over 50 µM. Besides, the inhibition in data set [1] turned out to be 64.6%. The matching figures for `O=C(NCCc1ccccc1F)c1ccc(-c2ccsc2)cn1`: over 50 µM and 88.2%. For `Cc1ccc(C(=O)NCCc2ccncc2)o1`, in data set [1], the inhibition was 12.8%. Take `O=C(NCCc1ccccc1Cl)c1cc(-c2ccccc2)ncn1`: the inhibition in data set [1] stood at 56.7%.

Take `O=C(NCCc1ccncc1)c1csc(-c2ccncc2)n1`: in data set [1], the inhibition came out at 19.9%. On the same count and under the same terms, as for `Cc1nc(C(=O)NCCc2ccncc2)cs1`, the figure is 31.3%. Still for that read-out and setting: the same measure for `O=C(NCCc1ccccc1Cl)c1noc(-c2ccccc2)n1`: 40.5%; for `O=C(NCCc1ccccc1F)c1ccc(-c2ccncc2)cn1`: 57.5%. As to `Cc1ccc(CCNC(=O)c2ccc(-c3ccccc3)cn2)cc1`, in data set [1], the inhibition was found to be 31.8%. Regarding `O=C(NCCc1ccccc1F)c1ccc(-c2cccc(F)c2)cn1`, the inhibition in data set [1] was 55.3%. Turning to `O=C(NCCc1ccc(O)cc1)c1ccc(-c2ccccc2)cn1`, the inhibition in data set [1] was 36.9%. Still for that read-out and setting: the same measure for `N#Cc1ccc(-c2ccc(C(=O)NCCc3ccccc3F)nc2)cc1`: 13.1%; for `Cc1ccc(C(=O)NCCc2ccccc2Cl)cc1`: 45.3%. For `O=C(NCCc1ccccc1Cl)c1nc(-c2ccccc2)no1`, the inhibition in data set [1] is 44.1%. For the molecule `Cc1nc(C(=O)NCc2ccccc2)cs1`, the inhibition in data set [1] is 3.1%. The same measure, in the same setting: the same measure for `O=C(NCCc1cccnc1)c1ccc(-c2ccccc2)cn1`: 44.5%; for `O=C(NCCc1ccccc1F)c1ccc(-c2ccc(F)cc2)cn1`: 41.2%; for `O=C(NCCc1ccncc1)c1noc(-c2ccccc2)n1`: 49.7%. The same measure, in the same setting: the same measure for `O=C(NCCc1ccccc1F)c1ccc(-c2ccco2)cn1`: 57.2%; for `Cc1ccc(C(=O)NCCc2ccncc2)cc1`: 3.1%; for `Cc1cccc(C(=O)NCCc2ccccc2Cl)n1`: 37.3%.

`O=C(NCCc1ccc([N+](=O)[O-])cc1)c1ccc(-c2ccccc2)cn1`: the inhibition in data set [1] came to 40.2%. `O=C(NCCc1ccncc1)c1csc(-c2ccccc2)n1`: the inhibition in data set [1] amounted to 48.7%.

Take `Cc1nc(C(=O)NCCc2ccccc2Cl)cs1`: in data set [1], the inhibition came out at 42.7%.

As to `O=C(NCCc1ccccc1F)c1ccc(-c2cccc(O)c2)cn1`, the inhibition in data set [1] worked out at 0.3%.

For the molecule `O=C(NCCc1ccncc1)c1coc(-c2ccccc2)n1`, in data set [1], the inhibition was 38.7%. Still for that read-out and setting: as for `Cc1cccc(C(=O)NCCc2ccncc2)n1`, the figure is 36.4%. Regarding `O=C(NCCc1ccccc1F)c1ccc(-c2ccccc2)cn1`, the CC50 at 48 h in data set [2] is over 50 µM. The inhibition in data set [1] is 91.4%.

As to `O=C(NCCc1ccccc1Cl)c1ccc(-c2ccccc2)cc1`, the CC50 at 48 h in data set [2] was over 50 µM. For the same molecule, the inhibition in data set [1] stood at 77.2%.

With `O=C(NCCc1ccncc1)c1nc(-c2ccccc2)no1`, in data set [1], the inhibition was found to be 36.9%. Take `O=C(NCCc1ccncc1)c1nnc(-c2ccccc2)o1`: the CC50 at 48 h in data set [2] is over 50 µM. Besides, the inhibition in data set [1] came to 67.3%.

As for `Cc1nc(C(=O)NCCc2cccc(Cl)c2)cs1`, the inhibition in data set [1] was determined as 1.2%. In the case of `N#CC1(c2ccc(NC(=O)c3cccnc3NCc3ccncc3)cc2)CCCC1`, the outcome in data set [3] was Active. Take `O=C(NCCc1ccccc1Cl)c1coc(-c2ccccc2)n1`: the inhibition in data set [1] turned out to be 51.4%.

As to `N#Cc1cccc(-c2ccc(C(=O)NCCc3ccccc3F)nc2)c1`, in data set [1], the inhibition was found to be 44.5%. Same read-out and setting: as for `O=C(NCCc1ccc(F)cc1)c1ccc(-c2ccccc2)cn1`, the figure is 46.1%; as for `O=C(NCCc1ccncc1)c1ncc(-c2ccccc2)o1`, 53.5%; as for `Cc1nc(C(=O)NCCc2ccc(Cl)cc2)cs1`, 0.6%. On the same count and under the same terms, as for `O=C(NCCc1ccccc1Cl)c1csc(-c2cccnc2)n1`, the figure is 21.6%. Regarding `O=C(NCCc1ccccc1Cl)c1ccc(-c2ccccc2)cn1`, in data set [2], the CC50 at 48 h was over 50 µM. For the same molecule, the inhibition in data set [1] worked out at 68.4%. `O=C(NCCc1ccc(Cl)cc1)c1ccc(-c2ccccc2)cn1`: the inhibition in data set [1] was determined as 58.2%. Regarding `COC(=O)c1ccc(O)c(NC(=O)COc2ccc(C34CC5CC(CC(C5)C3)C4)cc2)c1`, the “HIF-1α accumulation inhibition (qualitative)” value (“HIF-1α accumulation inhibition” below) in data set [4] was “Active”. Moreover, in data set [2], the CC50 at 48 h was over 50 µM. In addition, the inhibition in data set [1] was determined as 73.5%. With `Nc1ccc(CCNC(=O)c2ccc(-c3ccccc3)cn2)cc1`, the CC50 at 48 h in data set [2] was over 50 µM. Also, the inhibition in data set [1] was found to be 60.2%. Take `O=C(NCCc1ccccc1F)c1ccc(-c2cn[nH]c2)cn1`: the “HIF-1α accumulation inhibition” value in data set [4] is “Active”. Moreover, the inhibition in data set [1] was determined as 29.5%.

In the case of `O=C(NCCc1ccccc1F)c1ccc(-c2ccccc2F)cn1`, the CC50 at 48 h in data set [2] was over 50 µM. Moreover, the inhibition in data set [1] was determined as 83.8%. The matching figures for `O=C(NCCc1ccncc1)c1nccc(-c2ccccc2)n1`: over 50 µM and 61.5%. With `Cc1nc(C(=O)NCCc2ccccn2)cs1`, in data set [1], the inhibition was 5.1%. Consider `O=C(NCCc1ccccc1F)c1ccc(-c2ccoc2)cn1`, for which, in data set [4], the “HIF-1α accumulation inhibition” value was “Active”. The 50% cytotoxic concentration (CC50) at 48 h in data set [2] is over 50 µM. Also, in data set [1], the inhibition was determined as 73.4%. Regarding `O=C(NCCc1ccncc1)c1ccc(-c2ccccc2)cc1`, in data set [1], the inhibition is 42%.

Take `N#Cc1ccccc1-c1ccc(C(=O)NCCc2ccccc2F)nc1`: in data set [2], the CC50 at 48 h is over 50 µM. Also, in data set [1], the inhibition is 62.7%.

For `O=C(NCCc1ccccc1)c1ccc(-c2ccccc2)cn1`, the CC50 at 48 h in data set [2] is over 50 µM. Moreover, the inhibition in data set [1] was 82.2%. As for `COc1ccc(-c2ccc(C(=O)NCCc3ccccc3F)nc2)cc1`, the inhibition in data set [1] is 45.6%.

As for `Cc1nc(C(=O)NCCCc2ccccc2)cs1`, in data set [1], the inhibition came to 6.5%. Regarding `O=C(NCCc1ccccc1Cl)c1ncc(-c2ccccc2)o1`, the inhibition in data set [1] came to 52.3%. Same read-out and setting: as for `O=C(NCCc1ccccn1)c1ccc(-c2ccccc2)cn1`, the figure is 43.7%. Regarding `Cc1nc(C(=O)NCCc2ccccc2)cs1`, the “HIF-1α accumulation inhibition” value in data set [4] was “Active”. In data set [1], the inhibition came to 21.2%. For the molecule `O=C(NCCc1ccncc1)c1ccc(-c2ccccc2)nc1`, in data set [1], the inhibition was 47.4%. As for `O=C(NCCc1cccc(F)c1)c1ccc(-c2ccccc2)cn1`, in data set [1], the inhibition was found to be 58.7%. `O=C(NCCc1ccccc1F)c1ccc(-c2cccs2)cn1`: the cytotoxic concentration (CC50) at 48 h in data set [2] was over 50 µM. Also, the inhibition in data set [1] is 80%. On to `Cc1nc(C(=O)NCCc2cccnc2)cs1`, for which the inhibition in data set [1] stood at 2.4%.

These data come from ChEMBL document CHEMBL4354811, “Discovery of Novel Aryl Carboxamide Derivatives as Hypoxia-Inducible Factor 1α Signaling Inhibitors with Potent Activities of Anticancer Metastasis” (J Med Chem, 2019).
